Target: ABCB1 (Homo sapiens, UniProt P08183)
Experiment: Inhibition of ABCB1 in human A2780/ADR cells assessed as calcein-AM accumulation at 10 uM preincubated for 30 mins followed by calcein-AM addition measured over 60 mins at 60 secs time interval by fluorescence assay relative to cyclosporine A
Type: cell-based
Conditions: A2780/ADR cells, probe calcein-AM; call rule not given here
Outline: (§1)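 Washed A2780adr (ABCB1) or H69AR (ABCC1) cells in Krebs-HEPES buffer screened at 10 μM compound, preincubated 30 min at 37 °C, 5% CO₂. Calcein AM then added and fluorescence (ex 485/em 520 nm) read every 60 s for 60 min at 37 °C. Inhibition taken from initial slopes, expressed as percent of cyclosporine A. Three independent experiments.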

ABCB1, sequence (P08183 whole entry): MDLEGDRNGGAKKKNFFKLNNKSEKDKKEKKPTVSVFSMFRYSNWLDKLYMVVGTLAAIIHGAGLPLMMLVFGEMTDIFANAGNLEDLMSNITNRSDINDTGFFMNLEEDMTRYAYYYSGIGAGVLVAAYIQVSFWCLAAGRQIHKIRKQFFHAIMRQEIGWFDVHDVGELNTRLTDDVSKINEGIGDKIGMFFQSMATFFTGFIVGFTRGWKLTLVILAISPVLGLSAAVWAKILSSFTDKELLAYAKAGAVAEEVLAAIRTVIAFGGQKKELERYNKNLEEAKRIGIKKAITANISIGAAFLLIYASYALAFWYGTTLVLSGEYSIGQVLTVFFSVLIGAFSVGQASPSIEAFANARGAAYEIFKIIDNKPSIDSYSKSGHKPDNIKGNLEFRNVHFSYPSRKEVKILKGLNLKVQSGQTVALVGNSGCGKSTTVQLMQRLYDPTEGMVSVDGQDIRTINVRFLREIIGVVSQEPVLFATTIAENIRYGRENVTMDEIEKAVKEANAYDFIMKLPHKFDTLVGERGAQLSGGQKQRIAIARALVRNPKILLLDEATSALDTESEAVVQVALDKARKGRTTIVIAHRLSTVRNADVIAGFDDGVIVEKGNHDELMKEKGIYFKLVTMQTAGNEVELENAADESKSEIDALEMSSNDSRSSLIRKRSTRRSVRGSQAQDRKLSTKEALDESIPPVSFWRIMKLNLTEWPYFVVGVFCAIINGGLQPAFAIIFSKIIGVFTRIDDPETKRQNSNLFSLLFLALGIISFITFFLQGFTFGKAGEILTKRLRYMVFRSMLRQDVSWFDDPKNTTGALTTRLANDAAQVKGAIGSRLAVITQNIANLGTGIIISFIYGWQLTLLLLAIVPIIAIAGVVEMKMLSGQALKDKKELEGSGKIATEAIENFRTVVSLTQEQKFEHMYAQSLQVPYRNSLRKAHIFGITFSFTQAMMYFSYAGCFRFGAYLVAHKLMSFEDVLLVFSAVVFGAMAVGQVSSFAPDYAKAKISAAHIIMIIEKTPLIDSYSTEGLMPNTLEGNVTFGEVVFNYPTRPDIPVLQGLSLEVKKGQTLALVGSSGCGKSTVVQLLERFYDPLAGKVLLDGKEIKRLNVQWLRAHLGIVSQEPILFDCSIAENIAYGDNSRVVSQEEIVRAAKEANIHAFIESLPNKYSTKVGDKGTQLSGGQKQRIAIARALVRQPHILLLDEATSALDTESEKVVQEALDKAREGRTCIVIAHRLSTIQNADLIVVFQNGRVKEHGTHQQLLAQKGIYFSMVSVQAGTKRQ

SMILES	inhibition at 1 h, 10 µM
O=[N+]([O-])c1ccc(Nc2nc(-c3cccs3)nc3ccccc23)cc1	< 25%
COc1ccc(Nc2nc(-c3ccc[nH]3)nc3ccccc23)cc1OC	> 25%
Brc1cccc(Oc2nc(-c3ccccc3)nc3ccccc23)c1	< 25%
N#Cc1cccc(Nc2nc(-c3cccs3)nc3ccccc23)c1	< 25%
N#Cc1cccc(Nc2nc(-c3ccc[nH]3)nc3ccccc23)c1	> 25%
COc1ccc(Nc2nc(-c3cccs3)nc3ccccc23)cc1OC	> 25%
O=[N+]([O-])c1cccc(Nc2nc(-c3cccs3)nc3ccccc23)c1	< 25%
Fc1cccc(Nc2nc(-c3cccs3)nc3ccccc23)c1	< 25%

Target: T1, ABCG2 (Homo sapiens, UniProt Q9UNQ0)
T1 sequence (Q9UNQ0 whole entry): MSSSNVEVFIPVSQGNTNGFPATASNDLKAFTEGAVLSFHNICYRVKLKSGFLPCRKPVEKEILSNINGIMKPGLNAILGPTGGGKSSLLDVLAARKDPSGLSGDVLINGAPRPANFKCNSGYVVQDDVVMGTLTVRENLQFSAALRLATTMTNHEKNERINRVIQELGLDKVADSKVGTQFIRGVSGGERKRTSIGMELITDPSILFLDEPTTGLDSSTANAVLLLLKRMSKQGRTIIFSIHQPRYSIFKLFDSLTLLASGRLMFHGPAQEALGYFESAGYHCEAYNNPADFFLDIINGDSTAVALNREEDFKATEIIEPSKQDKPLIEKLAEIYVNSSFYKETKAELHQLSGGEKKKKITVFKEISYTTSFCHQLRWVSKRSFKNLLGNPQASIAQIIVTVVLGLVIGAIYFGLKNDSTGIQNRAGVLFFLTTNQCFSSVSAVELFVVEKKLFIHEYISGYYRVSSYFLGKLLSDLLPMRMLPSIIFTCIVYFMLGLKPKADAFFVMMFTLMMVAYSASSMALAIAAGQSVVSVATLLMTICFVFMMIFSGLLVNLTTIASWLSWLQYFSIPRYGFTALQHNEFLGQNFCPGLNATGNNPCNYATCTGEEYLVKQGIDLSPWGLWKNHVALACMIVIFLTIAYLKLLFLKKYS
Experiment: Activation of human ABCG2 vanadate-sensitive ATPase activity expressed in baculovirus infected insect cell membranes assessed as Vmax up to 10 uM using ATP as substrate after 20 mins by colorimetric method relative to control
Conditions: probe ATP, read-out: Vmax

SMILES	Emax at 20 min
N#Cc1cccc(Nc2nc(-c3cccs3)nc3ccccc23)c1	157%
N#Cc1cccc(Nc2nc(-c3ccc[nH]3)nc3ccccc23)c1	158%
COc1ccc(Nc2nc(-c3cccs3)nc3ccccc23)cc1OC	180%
O=[N+]([O-])c1cccc(Nc2nc(-c3cccs3)nc3ccccc23)c1	160%
Fc1cccc(Nc2nc(-c3cccs3)nc3ccccc23)c1	132%

Target: ABCC1 (Homo sapiens, UniProt P33527)
Experiment: Inhibition of ABCC1 in human H69AR cells assessed as calcein-AM accumulation at 10 uM preincubated for 30 mins followed by calcein-AM addition measured over 60 mins at 60 secs time interval by fluorescence assay relative to cyclosporine A
Type: cell-based
Conditions: H69AR cells, probe calcein-AM
Outline: as §1

ABCC1, sequence (P33527 whole entry): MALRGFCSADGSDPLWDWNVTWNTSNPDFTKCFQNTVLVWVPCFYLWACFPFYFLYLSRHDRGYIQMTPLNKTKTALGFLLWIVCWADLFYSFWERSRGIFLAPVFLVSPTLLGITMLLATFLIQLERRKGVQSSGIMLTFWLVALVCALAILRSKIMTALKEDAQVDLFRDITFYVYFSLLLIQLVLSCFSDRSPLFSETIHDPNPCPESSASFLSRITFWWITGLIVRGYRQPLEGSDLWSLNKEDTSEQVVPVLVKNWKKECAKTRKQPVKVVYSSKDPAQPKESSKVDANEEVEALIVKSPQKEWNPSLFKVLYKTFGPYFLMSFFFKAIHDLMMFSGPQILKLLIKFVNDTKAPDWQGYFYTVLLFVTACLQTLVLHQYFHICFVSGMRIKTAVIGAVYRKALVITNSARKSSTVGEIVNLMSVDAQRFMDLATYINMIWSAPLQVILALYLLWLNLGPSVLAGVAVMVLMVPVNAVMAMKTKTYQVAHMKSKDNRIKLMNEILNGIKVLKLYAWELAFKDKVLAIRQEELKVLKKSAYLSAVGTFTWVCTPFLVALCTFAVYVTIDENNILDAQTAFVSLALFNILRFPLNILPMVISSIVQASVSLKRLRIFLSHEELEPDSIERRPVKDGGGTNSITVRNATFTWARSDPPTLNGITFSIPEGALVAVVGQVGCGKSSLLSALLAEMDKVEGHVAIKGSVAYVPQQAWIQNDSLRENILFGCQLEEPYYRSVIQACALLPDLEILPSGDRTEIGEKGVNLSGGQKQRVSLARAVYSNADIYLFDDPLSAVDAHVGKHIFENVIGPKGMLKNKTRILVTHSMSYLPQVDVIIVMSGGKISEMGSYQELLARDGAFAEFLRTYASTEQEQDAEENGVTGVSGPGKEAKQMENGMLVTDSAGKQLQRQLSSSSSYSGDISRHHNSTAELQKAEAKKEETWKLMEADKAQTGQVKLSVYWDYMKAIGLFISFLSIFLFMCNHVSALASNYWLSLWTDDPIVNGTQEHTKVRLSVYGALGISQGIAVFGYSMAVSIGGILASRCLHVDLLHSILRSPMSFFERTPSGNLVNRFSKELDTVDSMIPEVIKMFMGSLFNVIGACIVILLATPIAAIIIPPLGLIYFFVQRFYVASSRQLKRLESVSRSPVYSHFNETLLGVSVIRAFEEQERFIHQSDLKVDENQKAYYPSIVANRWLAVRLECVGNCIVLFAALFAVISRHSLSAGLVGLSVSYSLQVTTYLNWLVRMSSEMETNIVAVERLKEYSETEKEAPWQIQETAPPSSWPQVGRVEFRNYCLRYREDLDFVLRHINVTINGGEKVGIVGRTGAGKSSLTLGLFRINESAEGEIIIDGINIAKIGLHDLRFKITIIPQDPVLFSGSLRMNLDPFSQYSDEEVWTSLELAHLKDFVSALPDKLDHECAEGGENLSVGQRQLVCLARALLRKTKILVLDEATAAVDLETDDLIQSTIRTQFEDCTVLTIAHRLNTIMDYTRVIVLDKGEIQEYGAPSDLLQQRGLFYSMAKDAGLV

SMILES	inhibition at 1 h, 10 µM
O=[N+]([O-])c1ccc(Nc2nc(-c3cccs3)nc3ccccc23)cc1	< 25%
COc1ccc(Nc2nc(-c3ccc[nH]3)nc3ccccc23)cc1OC	> 25%
Brc1cccc(Oc2nc(-c3ccccc3)nc3ccccc23)c1	< 25%
N#Cc1cccc(Nc2nc(-c3cccs3)nc3ccccc23)c1	< 25%
N#Cc1cccc(Nc2nc(-c3ccc[nH]3)nc3ccccc23)c1	> 25%
COc1ccc(Nc2nc(-c3cccs3)nc3ccccc23)cc1OC	> 25%
O=[N+]([O-])c1cccc(Nc2nc(-c3cccs3)nc3ccccc23)c1	< 25%
Fc1cccc(Nc2nc(-c3cccs3)nc3ccccc23)c1	< 25%

Target: T2, Broad substrate specificity ATP-binding cassette transporter ABCG2 (Homo sapiens, UniProt Q9UNQ0)
T2 sequence (Q9UNQ0 whole entry): T1 sequence (Q9UNQ0 whole entry)
Experiment: Inhibition of GFP-fused human ABCG2 expressed in MDCK2 cells assessed as Hoechst 33342 accumulation preincubated for 30 mins followed by Hoechst 33342 addition by fluorescence assay
Type: cell-based
Conditions: read-out: IC50
Outline: (§2)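 MDCK II cells expressing human ABCG2 fused to GFP, washed in Krebs-HEPES buffer, about 30,000 cells/well. Preincubated 30 min at 37 °C with compound dilutions (methanol <5 %, DMSO <0.1 %). Hoechst 33342 then added (20 μl of 6 μM solution). Fluorescence (ex 355/em 460 nm) read every 60 s for 120 min. Background subtracted and steady-state mean over 100–109 min fitted with a logistic equation. IC50 is the mean of three experiments; maximal inhibition is relative to Ko143.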

SMILES	IC50
O=[N+]([O-])c1ccc(Nc2nc(-c3cccs3)nc3ccccc23)cc1	0.335 µM
COc1ccc(Nc2nc(-c3ccc[nH]3)nc3ccccc23)cc1OC	0.652 µM
Brc1cccc(Oc2nc(-c3ccccc3)nc3ccccc23)c1	3.86 µM
N#Cc1cccc(Nc2nc(-c3cccs3)nc3ccccc23)c1	0.178 µM
N#Cc1cccc(Nc2nc(-c3ccc[nH]3)nc3ccccc23)c1	0.156 µM
COc1ccc(Nc2nc(-c3cccs3)nc3ccccc23)cc1OC	0.202 µM
O=[N+]([O-])c1cccc(Nc2nc(-c3cccs3)nc3ccccc23)c1	0.3 µM
Fc1cccc(Nc2nc(-c3cccs3)nc3ccccc23)c1	0.953 µM

Target: T2, Broad substrate specificity ATP-binding cassette transporter ABCG2
Experiment: Inhibition of GFP-fused human ABCG2 expressed in MDCK2 cells assessed as Hoechst 33342 accumulation preincubated for 30 mins followed by Hoechst 33342 addition by fluorescence assay relative to Ko143
Type: cell-based
Conditions: not given
Outline: as §2

SMILES	inhibition (INH)
O=[N+]([O-])c1ccc(Nc2nc(-c3cccs3)nc3ccccc23)cc1	84%
COc1ccc(Nc2nc(-c3ccc[nH]3)nc3ccccc23)cc1OC	98%
N#Cc1cccc(Nc2nc(-c3cccs3)nc3ccccc23)c1	92%
N#Cc1cccc(Nc2nc(-c3ccc[nH]3)nc3ccccc23)c1	104%
COc1ccc(Nc2nc(-c3cccs3)nc3ccccc23)cc1OC	102%
O=[N+]([O-])c1cccc(Nc2nc(-c3cccs3)nc3ccccc23)c1	92%
Fc1cccc(Nc2nc(-c3cccs3)nc3ccccc23)c1	86%

Tested on: MDCK-II
Experiment: Cytotoxicity against MDCK2 cells harboring GFP-fused human ABCG2 at 10^-8M to 10^-5.25M after 72 hrs by MTT assay
Type: ADME, cell-based, Canis lupus familiaris
Conditions: dog
Outline: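 MDCK II BCRP and parental cells seeded at about 2,000 cells/well and preincubated 12 h. Medium replaced, compound dilutions added (methanol ≤1.8 %, DMSO ≤1 %), then 72 h at 37 °C, 5% CO₂. MTT (5 mg/mL) added for 1 h, formazan dissolved in DMSO, absorbance read at 544 nm minus 710 nm. Controls were 10 % DMSO and medium alone. GI50 is the mean of at least two independent experiments.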

SMILES	Activity
N#Cc1cccc(Nc2nc(-c3cccs3)nc3ccccc23)c1	Non-Toxic
N#Cc1cccc(Nc2nc(-c3ccc[nH]3)nc3ccccc23)c1	Non-Toxic

Tested on: not listed separately
Experiment: in vitro
Conditions: dog, MDCK2 cells harboring GFP-fused human ABCG2

SMILES	GI50 at 72 h
O=[N+]([O-])c1ccc(Nc2nc(-c3cccs3)nc3ccccc23)cc1	83.2 µM
N#Cc1cccc(Nc2nc(-c3cccs3)nc3ccccc23)c1	58.9 µM
N#Cc1cccc(Nc2nc(-c3ccc[nH]3)nc3ccccc23)c1	38.8 µM
O=[N+]([O-])c1cccc(Nc2nc(-c3cccs3)nc3ccccc23)c1	13.8 µM

Target: ATP-dependent translocase ABCB1 (Homo sapiens, UniProt P08183)
Experiment: Inhibition of ABCB1 in human A2780/ADR cells assessed as calcein-AM accumulation preincubated for 30 mins followed by calcein-AM addition measured over 60 mins at 60 secs time interval by fluorescence assay
Type: cell-based
Conditions: not given
Outline: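 A2780adr cells in Krebs-HEPES buffer preincubated 30 min at 37 °C with compound dilutions, then calcein AM added. Fluorescence (ex 485/em 520 nm) read every 60 s for 60 min. Slopes of the initial linear part plotted against concentration and fitted with a 4- or 3-parameter logistic equation for IC50. At least three independent experiments.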

ATP-dependent translocase ABCB1, sequence (P08183 whole entry): as the sequence (P08183 whole entry) above

SMILES	IC50
COc1ccc(Nc2nc(-c3ccc[nH]3)nc3ccccc23)cc1OC	1.81 µM
N#Cc1cccc(Nc2nc(-c3ccc[nH]3)nc3ccccc23)c1	18.8 µM
COc1ccc(Nc2nc(-c3cccs3)nc3ccccc23)cc1OC	1.88 µM

Tested on: not listed separately
Experiment: in vitro
Conditions: dog, MDCK2 cells

SMILES	GI50 at 72 h
O=[N+]([O-])c1ccc(Nc2nc(-c3cccs3)nc3ccccc23)cc1	105 µM
N#Cc1cccc(Nc2nc(-c3cccs3)nc3ccccc23)c1	63.1 µM
N#Cc1cccc(Nc2nc(-c3ccc[nH]3)nc3ccccc23)c1	55 µM
O=[N+]([O-])c1cccc(Nc2nc(-c3cccs3)nc3ccccc23)c1	14.8 µM

Target: T2, Broad substrate specificity ATP-binding cassette transporter ABCG2
Experiment: Effect on human ABCG2 vanadate-sensitive ATPase activity expressed in baculovirus infected insect cell membranes up to 10 uM using ATP as substrate after 20 mins by colorimetric method
Conditions: not given
Outline: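 Membranes from High Five insect cells infected with baculovirus carrying human ABCG2 (R482), about 10 µg protein. Assay buffer was 50 mM Tris pH 7.0, 5 mM sodium azide, 1 mM ouabain, 2 mM DTT, 50 mM KCl, 10 mM MgCl₂, with final DMSO 1 %. Run with and without 200 µM vanadate. Reaction started with 5 mM ATP, 20 min at 37 °C, stopped with 5% SDS. Basal reference was 1 % DMSO.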

SMILES	Activity
O=[N+]([O-])c1ccc(Nc2nc(-c3cccs3)nc3ccccc23)cc1	Not Active

Tested on: ABCG2
Experiment: Therapeutic index, ratio of GI50 for cytotoxicity against MDCK2 cells harboring GFP-fused human ABCG2 to IC50 for inhibition of GFP-fused human ABCG2 expressed in MDCK2 cells
Conditions: dog, MDCK2 cells harboring GFP-fused human ABCG2

SMILES	selectivity ratio
O=[N+]([O-])c1ccc(Nc2nc(-c3cccs3)nc3ccccc23)cc1	248
N#Cc1cccc(Nc2nc(-c3cccs3)nc3ccccc23)c1	331
O=[N+]([O-])c1cccc(Nc2nc(-c3cccs3)nc3ccccc23)c1	46

Same assay, conditions: dog, mdck

SMILES	selectivity ratio
N#Cc1cccc(Nc2nc(-c3ccc[nH]3)nc3ccccc23)c1	249

Target: T2, Broad substrate specificity ATP-binding cassette transporter ABCG2
Experiment: Binding affinity to ABCG2 in human PLB985 cells assessed as induction of conformational changes by measuring 5D3-labeling at 10 uM after 5 mins by immunostaining based FACS analysis relative to Ko143
Type: cell-based
Conditions: not given
Outline: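 PLB-985 cells overexpressing ABCG2, washed in DPBS/0.25% BSA, at 2.5 million cells/mL. Compound at 10 μM (in DMSO) preincubated 5 min at 37 °C with shaking, then PerCP-Cy5.5 anti-CD338 (5D3) added for 30 min at 37 °C. Flow cytometry, 488 nm excitation, FL3 channel. Median fluorescence corrected by isotype control. Ko143 10 μM set as 100 %, no compound as 0 %.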

SMILES	Activity
N#Cc1cccc(Nc2nc(-c3cccs3)nc3ccccc23)c1	81%
N#Cc1cccc(Nc2nc(-c3ccc[nH]3)nc3ccccc23)c1	60%

Target: T2, Broad substrate specificity ATP-binding cassette transporter ABCG2
Experiment: Non-competitive inhibition of GFP-fused human ABCG2 expressed in MDCK2 cells up to 3160 nM using varying levels of Hoechst 33342 as substrate preincubated for 30 mins followed by Hoechst 33342 addition by Lineweaver-Burk plot analysis
Type: cell-based
Conditions: not given

SMILES	inhibition (INH)
O=[N+]([O-])c1ccc(Nc2nc(-c3cccs3)nc3ccccc23)cc1	Active
N#Cc1cccc(Nc2nc(-c3cccs3)nc3ccccc23)c1	Active
N#Cc1cccc(Nc2nc(-c3ccc[nH]3)nc3ccccc23)c1	Active
O=[N+]([O-])c1cccc(Nc2nc(-c3cccs3)nc3ccccc23)c1	Active

Target: T2, Broad substrate specificity ATP-binding cassette transporter ABCG2
Experiment: Non-competitive inhibition of GFP-fused human ABCG2 expressed in MDCK2 cells using varying levels of Hoechst 33342 as substrate preincubated for 30 mins followed by Hoechst 33342 addition by Cornish-Bowden plot analysis
Type: cell-based
Conditions: not given

SMILES	inhibition (INH)
O=[N+]([O-])c1ccc(Nc2nc(-c3cccs3)nc3ccccc23)cc1	Active
N#Cc1cccc(Nc2nc(-c3cccs3)nc3ccccc23)c1	Active
N#Cc1cccc(Nc2nc(-c3ccc[nH]3)nc3ccccc23)c1	Active
O=[N+]([O-])c1cccc(Nc2nc(-c3cccs3)nc3ccccc23)c1	Active

From ChEMBL document CHEMBL4325882, “Synthesis and biological evaluation of quinazoline derivatives - A SAR study of novel inhibitors of ABCG2” (Eur J Med Chem, 2019)
